Converted amounts (≈) assume the structure as drawn.
Tested on: not listed separately
Assay: In vitro evaluation for antibacterial activity against anaerobically grown Treponema hyodysenteriae (94A007)
Type: functional
Settings: Brachyspira hyodysenteriae

Compound | MIC [µg/mL]
CN1C2CC[C@@H]1CCN(c1cc3c(cc1F)c(=O)c(C(=O)O)cn3-c1ccc(F)cc1)C2 | 0.13 (≈ 0.296 µM)
CCn1cc(C(=O)O)c(=O)c2cc(F)c(N3CCN4CCC3CC4)c(F)c21.Cl.O | 1.56
CN1[C@@H]2CC[C@H]1CN(c1cc3c(cc1F)c(=O)c(C(=O)O)cn3CCF)C2.Cl.O | 3.13
CN1[C@@H]2CC[C@H]1CN(c1cc3c(cc1F)c(=O)c(C(=O)O)cn3-c1ccc(F)cc1)C2.Cl.O | 1.56
CN1C[C@@H]2C[C@H]1CN2c1c(F)cc2c(=O)c(C(=O)O)cn(C3CC3)c2c1F | 1.56 (≈ 4.16 µM)

Tested on: Escherichia coli
Assay: In vitro antibacterial activity against aerobically grown Escherichia coli (51A538)
Type: functional
Settings: not given
Method in brief: (§1)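 Agar dilution MICs. Aerobic strains were tested on brain heart infusion agar and incubated aerobically at 37 °C for 18–20 h.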

Compound | MIC [µg/mL]
CN1C2CC[C@@H]1CCN(c1cc3c(cc1F)c(=O)c(C(=O)O)cn3-c1ccc(F)cc1)C2 | 1.56 (≈ 3.55 µM)
CCn1cc(C(=O)O)c(=O)c2cc(F)c(N3CCN4CCC3CC4)c(F)c21.Cl.O | 0.2
CN1[C@@H]2CC[C@H]1CN(c1cc3c(cc1F)c(=O)c(C(=O)O)cn3CCF)C2.Cl.O | 0.2
CN1[C@@H]2CC[C@H]1CN(c1cc3c(cc1F)c(=O)c(C(=O)O)cn3-c1ccc(F)cc1)C2.Cl.O | 1.56
CN1C[C@@H]2C[C@H]1CN2c1c(F)cc2c(=O)c(C(=O)O)cn(C3CC3)c2c1F | < 0.05
CN1C2CC[C@@H]1CCN(c1cc3c(cc1F)c(=O)c(C(=O)O)cn3C)C2 | 6.25 (≈ 17.4 µM)

Tested on: Clostridium perfringens
Assay: microbe, parasite or virus in culture
Type: functional
Settings: not given

Compound | MIC [µg/mL]
CN1C2CC[C@@H]1CCN(c1cc3c(cc1F)c(=O)c(C(=O)O)cn3-c1ccc(F)cc1)C2 | 0.39 (≈ 0.887 µM)
CCn1cc(C(=O)O)c(=O)c2cc(F)c(N3CCN4CCC3CC4)c(F)c21.Cl.O | 0.78
CN1[C@@H]2CC[C@H]1CN(c1cc3c(cc1F)c(=O)c(C(=O)O)cn3CCF)C2.Cl.O | 0.39
CN1[C@@H]2CC[C@H]1CN(c1cc3c(cc1F)c(=O)c(C(=O)O)cn3-c1ccc(F)cc1)C2.Cl.O | 3.13
CN1C[C@@H]2C[C@H]1CN2c1c(F)cc2c(=O)c(C(=O)O)cn(C3CC3)c2c1F | 3.12 (≈ 8.31 µM)

Tested on: Actinobacillus pleuropneumoniae
Assay: In vitro antibacterial activity against anaerobically grown Actinobacillus pleuropneumoniae ([…])
Type: functional
Settings: not given
Method in brief: (§2)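 Agar dilution MICs. Anaerobic strains were tested on tryptose agar with 5% bovine blood and incubated 48 h at 39 °C in an anaerobe chamber under N2/CO2/H2 (80:10:10).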

Compound | MIC [µg/mL]
CN1C2CC[C@@H]1CCN(c1cc3c(cc1F)c(=O)c(C(=O)O)cn3-c1ccc(F)cc1)C2 | 0.78 (≈ 1.77 µM)
CCn1cc(C(=O)O)c(=O)c2cc(F)c(N3CCN4CCC3CC4)c(F)c21.Cl.O | 0.05
CN1[C@@H]2CC[C@H]1CN(c1cc3c(cc1F)c(=O)c(C(=O)O)cn3CCF)C2.Cl.O | 0.1
CN1[C@@H]2CC[C@H]1CN(c1cc3c(cc1F)c(=O)c(C(=O)O)cn3-c1ccc(F)cc1)C2.Cl.O | 0.78
CN1C[C@@H]2C[C@H]1CN2c1c(F)cc2c(=O)c(C(=O)O)cn(C3CC3)c2c1F | < 0.05

Tested on: Phocaeicola vulgatus
Assay: In vitro antibacterial activity against anaerobically grown Bacteroides vulgatus (78D029)
Type: functional
Settings: not given
Method in brief: as §2

Compound | MIC [µg/mL]
CN1C2CC[C@@H]1CCN(c1cc3c(cc1F)c(=O)c(C(=O)O)cn3-c1ccc(F)cc1)C2 | > 3.13
CCn1cc(C(=O)O)c(=O)c2cc(F)c(N3CCN4CCC3CC4)c(F)c21.Cl.O | 1.56
CN1[C@@H]2CC[C@H]1CN(c1cc3c(cc1F)c(=O)c(C(=O)O)cn3CCF)C2.Cl.O | 6.25
CN1[C@@H]2CC[C@H]1CN(c1cc3c(cc1F)c(=O)c(C(=O)O)cn3-c1ccc(F)cc1)C2.Cl.O | 0.78
CN1C[C@@H]2C[C@H]1CN2c1c(F)cc2c(=O)c(C(=O)O)cn(C3CC3)c2c1F | 3.12 (≈ 8.31 µM)

Tested on: Salmonella enterica
Assay: In vitro antibacterial activity against aerobically grown Salmonella choleraesuis (58B015)
Type: functional
Settings: not given

Compound | MIC [µg/mL]
CN1C2CC[C@@H]1CCN(c1cc3c(cc1F)c(=O)c(C(=O)O)cn3-c1ccc(F)cc1)C2 | > 1.56
CCn1cc(C(=O)O)c(=O)c2cc(F)c(N3CCN4CCC3CC4)c(F)c21.Cl.O | 0.2
CN1[C@@H]2CC[C@H]1CN(c1cc3c(cc1F)c(=O)c(C(=O)O)cn3CCF)C2.Cl.O | 0.39
CN1[C@@H]2CC[C@H]1CN(c1cc3c(cc1F)c(=O)c(C(=O)O)cn3-c1ccc(F)cc1)C2.Cl.O | > 1.56
CN1C2CC[C@@H]1CCN(c1cc3c(cc1F)c(=O)c(C(=O)O)cn3C)C2 | 6.25 (≈ 17.4 µM)

Tested on: Bordetella bronchiseptica
Assay: In vitro antibacterial activity against aerobically grown Bordetella bronchiseptica (73A009)
Type: functional
Settings: not given
Method in brief: as §1

Compound | MIC [µg/mL]
CN1C2CC[C@@H]1CCN(c1cc3c(cc1F)c(=O)c(C(=O)O)cn3-c1ccc(F)cc1)C2 | > 1.56
CCn1cc(C(=O)O)c(=O)c2cc(F)c(N3CCN4CCC3CC4)c(F)c21.Cl.O | 0.78
CN1[C@@H]2CC[C@H]1CN(c1cc3c(cc1F)c(=O)c(C(=O)O)cn3CCF)C2.Cl.O | 3.13
CN1[C@@H]2CC[C@H]1CN(c1cc3c(cc1F)c(=O)c(C(=O)O)cn3-c1ccc(F)cc1)C2.Cl.O | > 1.56
CN1C[C@@H]2C[C@H]1CN2c1c(F)cc2c(=O)c(C(=O)O)cn(C3CC3)c2c1F | 0.39 (≈ 1.04 µM)
CN1C2CC[C@@H]1CCN(c1cc3c(cc1F)c(=O)c(C(=O)O)cn3C)C2 | > 25

Tested on: Staphylococcus aureus
Assay: In vitro antibacterial activity against aerobically grown Staphylococcus aureus (54B004)
Type: functional
Settings: not given
Method in brief: as §1

Compound | MIC [µg/mL]
CN1C2CC[C@@H]1CCN(c1cc3c(cc1F)c(=O)c(C(=O)O)cn3-c1ccc(F)cc1)C2 | 0.78 (≈ 1.77 µM)
CCn1cc(C(=O)O)c(=O)c2cc(F)c(N3CCN4CCC3CC4)c(F)c21.Cl.O | 0.39
CN1[C@@H]2CC[C@H]1CN(c1cc3c(cc1F)c(=O)c(C(=O)O)cn3CCF)C2.Cl.O | 0.2
CN1[C@@H]2CC[C@H]1CN(c1cc3c(cc1F)c(=O)c(C(=O)O)cn3-c1ccc(F)cc1)C2.Cl.O | 0.78
CN1C[C@@H]2C[C@H]1CN2c1c(F)cc2c(=O)c(C(=O)O)cn(C3CC3)c2c1F | 0.1 (≈ 0.266 µM)
CN1C2CC[C@@H]1CCN(c1cc3c(cc1F)c(=O)c(C(=O)O)cn3C)C2 | 1.56 (≈ 4.34 µM)

Tested on: Escherichia coli
Assay: Escherichia coli DNA cleavage endpoint value which is the minimum amount required (in micro g/mL) to induce detectable cleavage of supercoiled pBR322 substrate to linear form (gyrase)
Type: functional
Settings: read-out: MIC
Method in brief: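 DNA gyrase A and B subunits were purified from E. coli overproducers. About 2 units of holoenzyme were incubated with pBR322 in Tris-HCl pH 7.5 containing MgCl2, spermidine, DTT, 0.2 mM ATP, BSA and tRNA. Drug was added as 2-fold serial dilutions, and reactions ran for 60 min at 25 °C. Reactions were stopped with SDS and proteinase K, then run on agarose and stained with ethidium. The endpoint was the lowest concentration giving detectable linear DNA.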

Compound | minimum concentration inducing gyrase-mediated DNA cleavage [µg/mL]
CN1C2CC[C@@H]1CCN(c1cc3c(cc1F)c(=O)c(C(=O)O)cn3-c1ccc(F)cc1)C2 | 0.19
CCn1cc(C(=O)O)c(=O)c2cc(F)c(N3CCN4CCC3CC4)c(F)c21.Cl.O | 1.56
CN1[C@@H]2CC[C@H]1CN(c1cc3c(cc1F)c(=O)c(C(=O)O)cn3CCF)C2.Cl.O | 3.12
CN1C[C@@H]2C[C@H]1CN2c1c(F)cc2c(=O)c(C(=O)O)cn(C3CC3)c2c1F | 0.39
CN1C2CC[C@@H]1CCN(c1cc3c(cc1F)c(=O)c(C(=O)O)cn3C)C2 | 6.25

Tested on: not listed separately
Assay: In vitro antibacterial activity against Aerobically grown Pasteurella haemolytica (59B018)
Type: functional
Settings: Mannheimia haemolytica
Method in brief: as §1

Compound | MIC [µg/mL]
CN1C2CC[C@@H]1CCN(c1cc3c(cc1F)c(=O)c(C(=O)O)cn3-c1ccc(F)cc1)C2 | 1.56 (≈ 3.55 µM)
CCn1cc(C(=O)O)c(=O)c2cc(F)c(N3CCN4CCC3CC4)c(F)c21.Cl.O | 0.2
CN1[C@@H]2CC[C@H]1CN(c1cc3c(cc1F)c(=O)c(C(=O)O)cn3CCF)C2.Cl.O | 0.2
CN1[C@@H]2CC[C@H]1CN(c1cc3c(cc1F)c(=O)c(C(=O)O)cn3-c1ccc(F)cc1)C2.Cl.O | 0.78
CN1C[C@@H]2C[C@H]1CN2c1c(F)cc2c(=O)c(C(=O)O)cn(C3CC3)c2c1F | < 0.05
CN1C2CC[C@@H]1CCN(c1cc3c(cc1F)c(=O)c(C(=O)O)cn3C)C2 | 6.25 (≈ 17.4 µM)

Tested on: Pasteurella multocida
Assay: In vitro antibacterial activity against aerobically grown Pasteurella multocida (59A006)
Type: functional
Settings: not given
Method in brief: as §1

Compound | MIC [µg/mL]
CN1C2CC[C@@H]1CCN(c1cc3c(cc1F)c(=O)c(C(=O)O)cn3-c1ccc(F)cc1)C2 | 0.2 (≈ 0.455 µM)
CCn1cc(C(=O)O)c(=O)c2cc(F)c(N3CCN4CCC3CC4)c(F)c21.Cl.O | 0.1
CN1[C@@H]2CC[C@H]1CN(c1cc3c(cc1F)c(=O)c(C(=O)O)cn3CCF)C2.Cl.O | 0.2
CN1[C@@H]2CC[C@H]1CN(c1cc3c(cc1F)c(=O)c(C(=O)O)cn3-c1ccc(F)cc1)C2.Cl.O | 0.2
CN1C[C@@H]2C[C@H]1CN2c1c(F)cc2c(=O)c(C(=O)O)cn(C3CC3)c2c1F | < 0.05
CN1C2CC[C@@H]1CCN(c1cc3c(cc1F)c(=O)c(C(=O)O)cn3C)C2 | 6.25 (≈ 17.4 µM)

Tested on: Trueperella pyogenes
Assay: In vitro antibacterial activity against anaerobically grown Actinomyces pyogenes (14D002)
Type: functional
Settings: not given
Method in brief: as §2

Compound | MIC [µg/mL]
CN1C2CC[C@@H]1CCN(c1cc3c(cc1F)c(=O)c(C(=O)O)cn3-c1ccc(F)cc1)C2 | > 3.13
CCn1cc(C(=O)O)c(=O)c2cc(F)c(N3CCN4CCC3CC4)c(F)c21.Cl.O | > 3.13
CN1[C@@H]2CC[C@H]1CN(c1cc3c(cc1F)c(=O)c(C(=O)O)cn3-c1ccc(F)cc1)C2.Cl.O | > 3.13
CN1C[C@@H]2C[C@H]1CN2c1c(F)cc2c(=O)c(C(=O)O)cn(C3CC3)c2c1F | 0.78 (≈ 2.08 µM)
